Laboratory results taken from ChEMBL document CHEMBL4823286, “Synthesis and evaluation of novel 2,4-diaminopyrimidines bearing a sulfoxide moiety as anaplastic lymphoma kinase (ALK) inhibition agents” (Bioorg Med Chem Lett, 2021).

Legend:
[1] = test system: BaF3; experiment: Antiproliferative activity against mouse BaF3 cells overexpressing ALK assessed as inhibition of cell proliferation measured by CCK8 assay; format: functional, cell-based
Method in brief: (§1)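 Cell proliferation inhibition; IC50 given as mean ± SD of three independent experiments.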

[2] = test system: NCI-H2228; experiment: Antiproliferative activity against human NCI-H2228 cells assessed as inhibition of cell proliferation measured by CCK8 assay; format: functional, cell-based; method in brief: as §1

COc1cc(N2CCN(C)CC2)ccc1Nc1ncc(Cl)c(Nc2ccccc2[S+]([O-])C(C)C)n1 (stereo not drawn)
IC50 [1]: 32.3 nM | IC50 [2]: 82.9 nM

CC[S+]([O-])c1cc(F)ccc1Nc1nc(Nc2ccc(N3CCCN(C)CC3)cc2OC)ncc1Cl (stereo not drawn)
IC50 [1]: 26.7 nM | IC50 [2]: 64.5 nM

CCSc1ccccc1Nc1nc(Nc2ccc(N3CCN(C)CC3)cc2OC)ncc1Cl
IC50 [1]: 78 nM | IC50 [2]: 981 nM

CC[S+]([O-])c1ccccc1Nc1nc(Nc2ccc(N3CCCN(C)CC3)cc2OC)ncc1Cl (stereo not drawn)
IC50 [1]: 23.5 nM | IC50 [2]: 51.5 nM
